The results in this text go back to ChEMBL document CHEMBL3526038, “The role of a basolateral transporter in rosuvastatin transport and its interplay with apical breast cancer resistance protein in polarized cell monolayer systems” (Drug Metab Dispos, 2012).

Series [1] can be described thus: Activity at OSTalpha/OSTbeta in human Caco2 cells assessed as drug transport from basolateral to apical side at 2 uM in presence of taurolithocholate relative to control. The class given is ADME, cell-based. Particulars: caco-2, 2 µM. In general terms: Passage across Caco-2 layers is used to estimate intestinal permeability.
Series [2] is described as follows: Activity at OSTalpha/OSTbeta in human Caco2 cells assessed as drug transport from apical to basolateral side at 50 uM in presence of 50 uM taurolithocholate relative to control. The class given is ADME, cell-based. The conditions noted are these: caco-2, 50 µM. In outline:
(§1)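 Caco-2 monolayers (21-28 days, TEER > 450 Ω·cm²). Rosuvastatin 50 μM was dosed apically with 10 μM atenolol as a low-permeability marker, in HBSSg/MES at pH 5.5. Basolateral buffer was HBSSg/HEPES pH 7.4, with or without tauroolithocholate (10, 50 or 100 μM). Incubated at 37°C. Basolateral samples were taken at 15, 30 and 60 min and measured by LC-MS/MS. Efflux was normalised to BCA protein and expressed as % control; triplicate.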

The subject of series [3] is BCRP. Put plainly: Apparent permeability from apical to basolateral side of MDCK cells overexpressing BCRP at 2 uM after 60 to 120 mins. The conditions noted are these: dog. The class given is ADME, cell-based, Canis lupus familiaris. In outline:
(§2)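 Monolayers on collagen-coated polycarbonate Transwells (0.4 μm pores), seeded at 60,000 cells/cm². Caco-2 were used at 21-28 days (TEER > 450 Ω·cm²); BCRP-MDCK at 7-11 days (TEER > 1200 Ω·cm²), stably expressing human ABCG2 R482 under neomycin selection. Rosuvastatin 2 μM in HBSSg pH 7.4 was dosed apically or basolaterally at 37°C. Samples were taken at 60 and 120 min for LC-MS/MS. Papp was determined; ER = Papp B-to-A / Papp A-to-B; triplicate.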

The nature of series [4]: Cmax in healthy human at 20 mg, po. Particulars: in vivo.
Series [5] is described as follows: Activity at OSTalpha/OSTbeta in human Caco2 cells assessed as drug transport from apical to basolateral side at 50 uM in presence of 100 uM taurolithocholate relative to control. The class given is ADME, cell-based. The conditions noted are these: caco-2, 50 µM. In outline:
as §1

In series [6] the test system is BCRP. Description: Efflux ratio of apparent permeability from basolateral to apical over apical to basolateral side of MDCK cells overexpressing BCRP at 2 uM after 60 to 120 mins. Particulars: dog. The class given is ADME, cell-based, Canis lupus familiaris. In outline:
as §2

Series [7] in a line: Activity at OSTalpha/OSTbeta in human Caco2 cells assessed as drug transport from basolateral to apical side at 2 uM in presence of taurocholate relative to control. Particulars: caco-2, 2 µM. The class given is ADME, cell-based.
Series [8] in a line: Activity at OSTalpha/OSTbeta in human Caco2 cells assessed as drug transport from basolateral to apical side at 2 uM in presence of estrone 3-sulfate relative to control. The conditions noted are these: caco-2, 2 µM. The class given is ADME, cell-based.
Series [9] can be described thus: Activity at OSTalpha/OSTbeta in human Caco2 cells assessed as drug transport from basolateral to apical side at 2 uM in presence of dehydroepiandrosterone sulfate relative to control. The class given is ADME, cell-based. The conditions noted are these: caco-2, 2 µM.
A short description of series [10]: Apparent permeability from basolateral to apical side of human Caco2 cells at 2 uM after 60 to 120 mins. The class given is ADME, cell-based. Particulars: Caco-2. In outline: as §2
Series [11] can be described thus: Apparent permeability from apical to basolateral side of MDCK cells at 2 uM after 60 to 120 mins. The class given is ADME, cell-based, Canis lupus familiaris. Particulars: dog. An outline of the steps:
as §2

Series [12] can be described thus: Cellular uptake in human Caco2 cells after 30 mins by Michaelis-Menten equation analysis. The class given is ADME, cell-based, Caco-2. An outline of the steps:
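Caco-2 monolayers (21-28 days). Rosuvastatin at various concentrations was dosed basolaterally in HBSSg pH 7.4 and incubated 30 min at 37°C. Apical samples and ice-cold-washed, acetonitrile-lysed cells were analysed by LC-MS/MS. Total uptake was fitted by nonlinear regression to saturable plus nonsaturable components to give Km; mean ± S.D., n = 3.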

Series [13] is described as follows: Efflux ratio of apparent permeability from basolateral to apical over apical to basolateral side of human Caco2 cells at 2 uM after 60 to 120 mins. The class given is ADME, cell-based. Particulars: Caco-2. In outline:
as §2

Series [14] is described as follows: Activity at OSTalpha/OSTbeta in human Caco2 cells assessed as drug transport from basolateral to apical side at 2 uM in presence of lithocholate acid relative to control. The conditions noted are these: caco-2, 2 µM. The class given is ADME, cell-based.
A short description of series [15]: Partition coefficient, pKa of the compound. The class given is physicochemical. Particulars: octanol/water.
The nature of series [16]: Activity at OSTalpha/OSTbeta in human Caco2 cells assessed as drug transport from basolateral to apical side at 2 uM in presence of rifamycin relative to control. The class given is ADME, cell-based. Particulars: caco-2, 2 µM.
The subject of a further series is Homo sapiens. Put plainly: Total clearance in human at 40 mg, po. Particulars: in vivo. The class given is ADME, organism-based.
Series [17] can be described thus: Oral bioavailability in human at 40 mg. Particulars: in vivo. The class given is ADME, organism-based.
Series [18] can be described thus: Apparent permeability from apical to basolateral side of human Caco2 cells at 2 uM after 60 to 120 mins. The class given is ADME, cell-based. Particulars: Caco-2. In outline: as §2
A short description of series [19]: Activity at OSTalpha/OSTbeta in human Caco2 cells assessed as drug transport from basolateral to apical side at 2 uM in presence of digoxin relative to control. The class given is ADME, cell-based. The conditions noted are these: caco-2, 2 µM.
Series [20] in a line: Activity at OSTalpha/OSTbeta in human Caco2 cells assessed as drug transport from basolateral to apical side at 2 uM in presence of indomethacin relative to control. The class given is ADME, cell-based. Particulars: caco-2, 2 µM.
Series [21] is described as follows: Activity at OSTalpha/OSTbeta in human Caco2 cells assessed as drug transport from basolateral to apical side at 2 uM in presence of bromosulfophthalein relative to control. Particulars: caco-2, 2 µM. The class given is ADME, cell-based.
Series [22] in a line: Efflux ratio of apparent permeability from basolateral to apical over apical to basolateral side of MDCK cells at 2 uM after 60 to 120 mins. The class given is ADME, cell-based, Canis lupus familiaris. Particulars: dog. An outline of the steps:
as §2

The nature of series [23]: Activity at OSTalpha/OSTbeta in human Caco2 cells assessed as drug transport from basolateral to apical side at 2 uM in presence of spironolactone relative to control. The class given is ADME, cell-based. The conditions noted are these: caco-2, 2 µM.
A short description of series [24]: Activity at OSTalpha/OSTbeta in human Caco2 cells assessed as drug transport from basolateral to apical side at 2 uM in presence of probenecid relative to control. The conditions noted are these: caco-2, 2 µM. The class given is ADME, cell-based.
The nature of series [25]: Apparent permeability from basolateral to apical side of MDCK cells at 2 uM after 60 to 120 mins. The class given is ADME, cell-based, Canis lupus familiaris. Particulars: dog. In outline:
as §2

The test system of series [26] is BCRP. Description: Apparent permeability from basolateral to apical side of MDCK cells overexpressing BCRP at 2 uM after 60 to 120 mins. The class given is ADME, cell-based, Canis lupus familiaris. The conditions noted are these: dog. In outline:
as §2

Series [27] in a line: Activity at OSTalpha/OSTbeta in human Caco2 cells assessed as drug transport from basolateral to apical side at 2 uM in presence of chenodoxycholate relative to control. The class given is ADME, cell-based. The conditions noted are these: caco-2, 2 µM.
Series [28] in a line: Activity at OSTalpha/OSTbeta in human Caco2 cells assessed as drug transport from apical to basolateral side at 50 uM in presence of 10 uM taurolithocholate relative to control. The class given is ADME, cell-based. Particulars: caco-2, 50 µM. In outline:
as §1

In general, Papp A→B refers to how fast a substance crosses the layer from the apical side. Usually Cmax stands for the maximum level reached in the sampled fluid or tissue. In general, efflux ratio refers to a quotient of directional permeabilities that is used to spot active efflux. The Papp B→A is the apparent permeability from the basolateral to the apical side of a cell layer. The term Km denotes the substrate concentration at which the rate is half of its maximum. As usually defined, the pKa is the negative logarithm of the acid dissociation constant. Low values mean a stronger acid or weaker base, high ones a weaker acid or stronger base. For orientation: bioavailability means the share of a dose that reaches the circulation, judged against a reference dose that is usually intravenous. A lower bioavailability goes with poor availability. For the compound `CC(C)c1nc(N(C)S(C)(=O)=O)nc(-c2ccc(F)cc2)c1/C=C/[C@@H](O)C[C@@H](O)CC(=O)[O-].CC(C)c1nc(N(C)S(C)(=O)=O)nc(-c2ccc(F)cc2)c1/C=C/[C@@H](O)C[C@@H](O)CC(=O)[O-].[Ca+2]` [ROSUVASTATIN CALCIUM], the Drug transport in series [1] was found to be 30.1%; in series [2], 436%; in series [5], 359%; in series [7] it was 29.1%; in series [8] it was 28.7%; in [9], 38.1%. Besides, the Drug transport was found to be 42.6% in [14]; 21.4% in series [16]; 43.9% in series [19]; 32.7% in series [20]; 23.5% in series [21]; 35.1% in series [23]. Further, the values for the Drug transport in [24], in series [27] and in series [28] were 73.8%, 27.9% and 338%, respectively. In addition, the Papp A→B at 2 µM in the series on BCRP [3] was determined as 0.28 ×10⁻⁶ cm/s; in series [11] it was 0.43 ×10⁻⁶ cm/s; in series [18] it was 0.25 ×10⁻⁶ cm/s. Moreover, in series [4], the peak level (Cmax) was 6 nM. The efflux ratio at 2 µM in the series on BCRP [6] amounted to 5.8; in series [13], 83.2; in [22] it was 1.1. Further, the apparent permeability from basolateral to apical (Papp B→A) at 2 µM in series [10] came out at 20.7 ×10⁻⁶ cm/s; in series [25] it was 0.49 ×10⁻⁶ cm/s; with BCRP [26], 1.63 ×10⁻⁶ cm/s. For the same compound, the Kd in series [12] (caco-2) came to 0.9985 µL/min/mg. In addition, in [12] (human, Caco-2 cells), the Michaelis-Menten constant (Km) at 0.5 h turned out to be 4.21 µM. The Jmax in series [12] (human, caco-2, 0.5 h) worked out at 24.64 pmol/min/mg. Besides, in series [15], the pKa was 4.2. The CL in the series on Homo sapiens is reported as 70%. Further, the bioavailability in series [17] turned out to be 20%.

With `COc1cc2nc(N3CCN(C(=O)c4ccco4)CC3)nc(N)c2cc1OC` [PRAZOSIN], the values for the Papp A→B at 2 µM (with BCRP [3]; in [11]; in series [18]) were 1.31 ×10⁻⁶ cm/s, 4.32 ×10⁻⁶ cm/s and 3.92 ×10⁻⁶ cm/s, respectively. For the same compound, the efflux ratio at 2 µM with BCRP [6] was determined as 34.5; in series [13], 10.5; in series [22] it was 3.1. Further, the Papp B→A at 2 µM in series [10] amounted to 41.1 ×10⁻⁶ cm/s; in [25], 13.6 ×10⁻⁶ cm/s; with BCRP [26], 45.1 ×10⁻⁶ cm/s.
